Compounds with a hit are over-represented: about 2.1% of the library has one in this group of screens.
SUMO Mot1 rescue: blocks SUMOylation pathway, rescuing yeast Mot1-301 growth. S. cerevisiae Mot1-301 growth rescue, ATP luminescence, 38.5C; percent above DMSO median, 100 means doubled. growth rescue, % at 18.8 µM. actives 1% (n = 320,000). AID 2716;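 active means every valid replicate shows activation above 250% relative to neutral control wells; inactive means the rest, any valid replicate at or below 250%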;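 further: OY570 slx delta 5 strain wells were the positive control but not used for scaling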
ARNT TACC3 PPI: disrupts binding between human ARNT and TACC3. Q9Y6A5. AlphaScreen His-ARNT PAS-B/GST-TACC3 binding, luminescence; TACC3 fragment carries E629A point mutation. inhibition, % at 9.99 µM. actives 0.66% (n = 390,000). AID 623870;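 active means mean inhibition of replicates at least 50% and at least half of replicates each reaching 50%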;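 further: 0% = complete ARNT plus TACC3 wells and 100% = ARNT alone without TACC3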
cardiac RTF act: increases calcium sensitivity of human cardiac regulated thin filaments. actives 0.24% (n = 340,000). P19429+P45379. activation, % at 7.2 µM. IANBD-labeled TnC RTF fluorescence at EC20 calcium; 0% EC20 calcium, 100% full calcium. AID 493008;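 active means activation above the mean over all tested compounds plus 3 SD, cut at about 30% in these data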;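 further: rise in fluorescence read as greater calcium sensitivity of cardiac thin filaments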
Efflux pump inh: antifungal efflux pump inhibition, Nile Red retention. S. cerevisiae Candida pump triplex. inhibition, % at 10 µM. actives 0.44% (n = 330,000). AID 485275;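 active means plate passing quality check with inhibition over a set limit, or well fluorescence over plate mean plus 4 SD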;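 further: Nile Red retained in pooled yeast measured as flow cytometry median fluorescence; 0% = buffer negative control and 100% = Enniatin B positive control; higher means more Nile Red kept so more efflux inhibition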
RTF Ca sens inh: cardiac RTF calcium desensitization | inhibition, % at 7.15 µM | IANBD-labeled cardiac RTF, Ca2+ fluorescence | actives 0.12% (n = 340,000) | P19429+P45379;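 active means inhibition above the mean inhibition of all tested compounds plus 3 SD, cut at about 17% in these data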;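 further: assay run at fixed EC70 calcium of 1.6 mM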
UCH37 inh: blocks the human deubiquitinase UCH37. Q9Y5K5. purified proteasome/UCH37, Ub-AMC cleavage fluorescence. inhibition, % (concentration not given with the values). actives 0.33% (n = 330,000);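 active means mean inhibition over replicate wells above about 20%, limit read from the data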;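 further: 0% = compound-free wells with enzyme and 100% = wells lacking proteasome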
Target sequence (Q9Y5K5 whole entry, looked up): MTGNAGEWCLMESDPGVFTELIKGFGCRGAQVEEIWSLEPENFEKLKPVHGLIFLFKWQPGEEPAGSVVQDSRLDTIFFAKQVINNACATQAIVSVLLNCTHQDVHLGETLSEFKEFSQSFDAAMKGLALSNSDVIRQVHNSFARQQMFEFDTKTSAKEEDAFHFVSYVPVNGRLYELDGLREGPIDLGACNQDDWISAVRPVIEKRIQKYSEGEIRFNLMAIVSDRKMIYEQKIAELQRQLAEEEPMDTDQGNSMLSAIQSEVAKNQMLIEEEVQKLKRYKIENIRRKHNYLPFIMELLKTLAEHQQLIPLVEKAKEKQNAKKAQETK
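Material: Human UCH37 enzyme supplied as purified proteasome complex | Schedule: 30 min compound-proteasome preincubation then 25 min substrate reaction, room temperature | Detection: AMC fluorescence from Ub-AMC cleavage, excitation 355 nm, emission 460 nm | Benchmarks: Wells without proteasome as full block, compound-free enzyme plus substrate as uninhibited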
Numbers without * were called inactive; · = no result shown; + = active, no number.

SMILES	SUMO Mot1 rescue	ARNT TACC3 PPI	cardiac RTF act	Efflux pump inh	RTF Ca sens inh	UCH37 inh
COc1ccccc1-[n+]1c(C)cc(/C=C2\Sc3ccccc3N2C)cc1C	19.5	3.0	48.4*	0.0	-62.3	20.4*
CC[n+]1c(/C=C2/C=C(C)CC(C)C2)sc2ccccc21 (stereo not drawn)	97.8	-0.1	0.1	0.3	0.3	2.8
Cc1cc(C(=O)NN=C2CC(C)CC(C)(C)C2)c(C)o1 (stereo not drawn)	·	·	·	·	·	2.5
C/C(=N\NC(=O)c1cc2c(s1)CCC(C)C2)c1ccc[nH]1 (stereo not drawn)	23.5	3.6	36.9*	-0.3	-29.2	·
CNC(=S)N=CNOCc1c(Cl)cccc1Cl	·	·	·	·	·	2.6
Cc1ccccc1Nc1c(-c2cccnc2)nc2ccccn12	-12.4	·	4.6	0.3	-0.4	-9.9
CC1C/C(=C/c2cccn2C)C(=O)/C(=C/c2cccn2C)C1 (stereo not drawn)	-30.4	1.9	375.5*	0.1	-410.0	6.1
CCN(Cc1nc2cc(Cl)ccc2c(=O)[nH]1)C(=O)c1cccc(NC(=O)c2cccs2)c1	-2.1	-0.3	-1.8	0.5	-6.7	1.0
N=C1/C(=C/c2ccc(-c3cccc(C(=O)O)c3)o2)C(=O)N=C2SC(CC(=O)N3CCOCC3)=NN12	-21.7	·	-5.5	0.0	7.5	23.9*
Cc1ccc(S(=O)(=O)Nc2cc(Cl)c(O)c3ncccc23)cc1	-16.2	47.8*	-7.2	0.3	-1.5	·
O=C(C1=NN(c2ccccc2)C2C(=O)N(c3ccccc3)C(=O)C12)c1ccccc1 (stereo not drawn)	-2.5	-4.2	33.1*	0.2	-32.5	-14.3
Cc1n[nH]c(=S)n(NC(=O)CC(=O)Nn2c(=S)[nH]nc(C)c2=O)c1=O	-6.9	67.4*	4.7	0.0	-10.7	2.3
NC(=NOC(=O)Cc1ccccc1[N+](=O)[O-])c1cccnc1	·	·	·	·	·	1.5
CC(=NS(=O)(=O)c1ccc(C)cc1)N1CCN(S(=O)(=O)c2ccccc2)C1	·	·	·	·	·	5.4
CN=c1scc(C)n1N=Cc1ccc(O)c(O)c1O	·	·	·	·	·	14.5
O=c1c2ccccc2c(C=Nc2ccc(Cl)cn2)c(O)n1-c1cc(Cl)ccc1N1CCOCC1	-2.5	-1.3	3.8	0.4*	-0.5	-0.2
Cc1nc(C2CCC3C4CCC5=CC(=O)CC[C@]5(C)C4CC[C@]23C)cs1 (stereo partly drawn)	-11.7	·	·	2.0*	·	·
COc1ccc(N2C(=O)C3CCCN3C2c2ccc(Cl)cc2)cc1 (stereo not drawn)	-15.7	-12.6	0.2	-0.1	-10.7	1.1
CCN1C(=O)[C@H]2[C@H]3[C@H](O)[C@H](O)CC(=NO[C@H](C)c4cn([C@H](CO)Cc5ccccc5)nn4)[C@@H]3CC[C@H]2C1=O	·	·	·	·	·	0.8
Fc1ccccc1SCc1nnc(-c2ccccc2Br)o1	-23.2	-9.6	3.5	-0.2	-14.1	31.6*
Cc1ccccc1C(=O)/C(C#N)=N/Nc1c(C)n(C)n(-c2ccccc2)c1=O	-15.6	56.7*	5.6	-0.2	-3.1	10.1
CC(=O)Nc1nc(C)c(C(C)=O)s1	340.8*	-2.4	-3.2	0.1	-1.1	4.4
CCN(CC)C(=O)C1CCCN(c2ccc([N+](=O)[O-])cc2C=NNC(=O)c2ccccc2)C1 (stereo not drawn)	·	·	·	·	·	6.3
CCOC(=O)NC(=O)C(C#N)=NNc1ccc(Cl)cc1	·	·	·	·	·	8.0
CC(C)CC(=O)Nc1ccc2c3c(cccc13)CC2	389.1*	-3.6	-0.1	-0.1	-6.4	-1.7
SMILES	SUMO Mot1 rescue	ARNT TACC3 PPI	cardiac RTF act	Efflux pump inh	RTF Ca sens inh	UCH37 inh
Cc1cc(/C=C2\SC(=S)N(C)C2=O)c(C)n1-c1ccccc1O	79.6	7.0	44.1*	0.3	-44.0	4.0
O=C(Nc1ccccc1)c1cn2ccccc2n1	-13.5	41.0	2.7	-0.1	-2.7	0.2
Cc1cc2ccccn2c1C(=O)c1ccc([N+](=O)[O-])cc1[N+](=O)[O-]	316.9*	-5.5	-8.9	-0.1	-1.5	2.4
C[C@H]1CN([C@@H](C)CO)C(=O)c2cc(-c3ccncc3)cnc2O[C@H]1CN(C)Cc1ccc(F)cc1	·	44.0*	·	·	·	·
O=C(NCCN1CCN(c2ccccc2F)CC1)c1ccc2nc3ccccc3c(=O)n2c1	·	48.2*	-1.6	·	3.2	-483.1
COc1ccc(CNC(=O)C(=O)NCC2OCCN2S(=O)(=O)c2ccc3c(c2)OCCO3)cc1 (stereo not drawn)	-2.3	1.9	5.9	0.0	-12.6	-1.1
CC(C)NC(=O)N(C)C[C@@H]1Oc2ccc(NC(=O)Nc3ccc(C(F)(F)F)cc3)cc2CC(=O)N([C@@H](C)CO)C[C@H]1C	·	46.1*	·	·	·	·
Cc1cc(O)c(C=O)c2c1C(=O)Oc1c(CO)c(O)c3c(c1O2)C(O)OC3=O (stereo not drawn)	-19.4	3.8	-29.2	-0.2	29.8*	·
O=C(Oc1c(CN2CCOCC2)cc(Cl)c2cccnc12)c1ccc(F)cc1	-21.1	64.8*	-0.6	0.0	-2.1	3.4
CCN(CC)CCCN(Cc1cc2cc3c(cc2[nH]c1=O)OCO3)C(=S)NCCCN(C)C	879.8*	0.4	3.5	-0.1	-9.1	-145.8
CCC(C)Sc1cccc(-c2nc3ccc(C)cn3c2NC2CCCCC2)c1 (stereo not drawn)	340.7*	-15.6	5.5	0.5	-1.8	-111.1
NC(=O)C[n+]1cccc(C=NO)c1	·	·	·	·	·	0.5
COCc1nnc(NS(=O)(=O)c2ccc(OC)cc2)s1	·	28.4	0.3	·	-0.8	-1.7
Cc1ccc(N=Cc2sc(O)c3ccccc23)c(C)c1	-6.2	11.7	49.3*	0.1	-14.9	1.2
CC(=NNC(=S)N1CCN(c2ccccn2)CC1)c1nccs1	·	66.2*	-1.7	·	-3.5	·
O=C(NN=Cc1ccc(Br)s1)c1cccc([N+](=O)[O-])c1	·	·	·	·	·	3.5
COc1ccc(CCNC(=O)C2CCCN(S(=O)(=O)N3CCCCCC3)C2)cc1OC (stereo not drawn)	-7.7	-7.2	4.4	-0.1	2.3	4.0
CC(C)C(NC(=O)c1ccc2c(c1)OCO2)C(=O)NN=Cc1cccs1 (stereo not drawn)	·	·	·	·	·	1.4
CC(C)(C)c1nnc(NN=Cc2ccccc2)n(N)c1=O	·	·	·	·	·	4.9
Cc1cc(/C([O-])=C(/C(=S)Nc2ccc(F)cc2)[n+]2ccccc2)c(C)n1-c1ccc(F)cc1	-19.9	47.5*	-4.2	-0.3	-0.3	4.5
C[C@H]1[C@H](C)CC[C@]2(C(=O)O)CC[C@]3(C)C(=CC[C@@H]4[C@@]5(C)C[C@@H](O)[C@H](O)C(C)(C)[C@@H]5CC[C@]43C)[C@H]12	509.9*	-7.2	-7.1	0.5	4.2	·
NC(=O)COC(=O)c1sc2ccccc2c1Cl	544.8*	-1.2	-5.6	0.1	-4.0	4.1
CCOc1ccc(NC(=O)Cn2c(=O)oc3ccccc32)cc1	-12.0	-2.0	-3.8	-0.1	-36.7	30.5*
CCC(CO)N=C1CC(C)(C)CC(=O)/C1=C(\O)CCCN1C(=O)c2ccccc2C1=O (stereo not drawn)	·	·	·	·	·	4.4
O=C(CN1CCOCC1)NN=Cc1cc2ccccc2nc1Cl	·	·	·	·	·	6.8
CSCCC(NC(=O)c1ccccc1Cl)C(=O)N1CCC1 (stereo not drawn)	-9.3	-3.9	15.5	0.0	3.5	1.3
O=C(NN=Cc1cccc2ccccc12)c1cc(C2CC2)[nH]n1	·	·	·	·	·	3.0
COc1ccc(S(=O)(=O)N2CCN(C(=O)c3ccc4ccccc4n3)CC2)cc1	-13.9	5.9	0.4	0.0	-9.2	-0.8
c1ccc(-c2nc(N3CCCCCC3)c3ccccc3n2)nc1	-13.6	76.1*	0.4	-0.1	-11.7	6.5

Assay outcomes: PubChem BioAssay, several laboratories
